Assay outcomes deposited in PubChem BioAssay by The Scripps Research Institute Molecular Screening Center.
Compounds with a hit are over-represented: about 2.4% of the library has one in this group of screens.
NPY2 pot ag = NPY-Y2 potentiators or agonists, primary screen, cell-based. Neuropeptide Y receptor type 2 (Homo sapiens), P49146. cells expressing NPY-Y2, potentiator/agonist read-out. activation, % at 3.6 µM. 220,000 compounds, 0.45% hits; in the data active = activation above about 27%;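 also: cells stimulated with NPY near EC25 plus isoproterenol at EC100; 0% = vehicle plus submaximal agonist and 100% = vehicle plus saturating agonist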
NPY Y2 blocker = NPY-Y2 receptor antagonists, primary screen, cell-based; 140,000 compounds, 0.99% hits; Neuropeptide Y receptor type 2 (Homo sapiens), P49146; inhibition, % at 2.7 µM; NPY-Y2 expressing cells, antagonist mode; AID 793, 2007; in the data active = inhibition above about 17%;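 also: 0% = vehicle with agonist challenge and 100% = reference antagonist with challenge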
S1P4 agonist = S1P4 receptor agonists, primary screen, cell-based; Sphingosine 1-phosphate receptor 4 (Homo sapiens), O95977; S1P4-expressing cell line, agonist reporter assay; activation, % at 4.98 µM; 220,000 compounds, 0.35% hits; in the data active = activation above about 11%;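 also: 0% = DMSO vehicle and 100% = reference agonist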
Target sequence (O95977 whole entry, looked up): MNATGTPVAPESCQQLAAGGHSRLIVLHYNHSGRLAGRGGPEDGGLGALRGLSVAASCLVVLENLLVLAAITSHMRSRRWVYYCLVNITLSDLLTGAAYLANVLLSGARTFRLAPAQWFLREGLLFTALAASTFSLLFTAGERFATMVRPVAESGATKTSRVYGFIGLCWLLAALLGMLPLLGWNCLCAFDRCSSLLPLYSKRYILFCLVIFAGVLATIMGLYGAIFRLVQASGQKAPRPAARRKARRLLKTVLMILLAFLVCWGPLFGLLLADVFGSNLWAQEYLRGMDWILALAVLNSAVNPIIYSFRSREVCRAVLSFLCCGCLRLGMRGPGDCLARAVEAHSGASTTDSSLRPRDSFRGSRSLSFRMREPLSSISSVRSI
S1P4 antagonist = S1P4 receptor antagonists, primary screen, cell-based | S1P4-expressing cells, antagonist mode, reporter read-out | inhibition, % at 4.98 µM | 220,000 compounds, 0.26% hits | AID 1510, 2009; in the data active = inhibition above about 29%;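 also: 0% = wells stimulated with agonist and 100% = vehicle wells without agonist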
NPY-Y1 PAM-ag = NPY-Y1 receptor potentiators or agonists, primary screen, cell-based; 220,000 compounds, 0.37% hits; NPY-Y1 expressing cells, potentiator/agonist activation; activation, % at 3.6 µM; Neuropeptide Y receptor type 1 (Homo sapiens), P25929; in the data active = activation above about 33%, passing the limit was not always enough;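 also: cells stimulated with NPY at EC10 then isoproterenol at EC100; 0% = low agonist plus stimulus and 100% = saturating agonist plus stimulus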
NPY-Y1 antag = NPY-Y1 receptor antagonists, primary screen, cell-based. Neuropeptide Y receptor type 1 (Homo sapiens), P25929. HEK293-CNG Y1 cells, membrane potential fluorescence; NPY at EC95, then isoproterenol. inhibition, % at 3.6 µM. 200,000 compounds, 1% hits. AID 1040, 2008;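 active = inhibition above the campaign mean inhibition of all tested compounds plus 3 SD, cut at about 20% in these data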;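 also: 0% = DMSO wells given NPY plus isoproterenol and 100% = isoproterenol alone without NPY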
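System: HEK293 cells with Y1 receptor plus CNG channel / Probe or stimulus: NPY 25 nM then isoproterenol 1 µM plus Ro 20-1724 25 µM / Compound: one concentration, 3.6 µM, in 0.4% DMSO / Schedule: compound incubation 1 h at room temperature, readout 45 min post-stimulation / Measured by: membrane potential fluorescence / Read-out: % inhibition of NPY effect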
* marks the source's active call; other numbers are inactive results; . = no result given.

SMILES	NPY2 pot ag	NPY Y2 blocker	S1P4 agonist	S1P4 antagonist	NPY-Y1 PAM-ag	NPY-Y1 antag
CCOc1cc(C2C(C(=O)c3ccco3)=C(O)C(=O)N2CCc2ccccc2)ccc1O (centres undefined)	-24	36*	2	3	-31	39*
Clc1cccc(-c2nnc(SC/C=C/c3ccccc3)n2Cc2ccco2)c1	-7	37*	-2	16	-20	26*
CC1Cc2ccccc2N1Cc1nc2cc(Cl)ccc2c(=O)[nH]1 (centres undefined)	61*	1	1	15	65*	-1
COc1ccc(-c2c[n+](CC(=O)c3ccccc3)c3n2CCCCC3)cc1	15	.	-2	18	9	.
CCOC(=O)c1sc(NC(=O)CN2C(=O)NC3(CCCCCCC3)C2=O)c(C(=O)OCC)c1C	102*	.	0	-6	68*	.
COCCn1cc(C(=O)NCc2ccco2)c2c3ccccc3n(C)c2c1=O	-2	.	-1	-5	-22	9
COc1ccc(N2CC(O)=C(c3nc(-c4ccc(F)cc4)cs3)C2=N)cc1OC	-3	.	-1	0	-8	5
CCOc1cccc(SCc2noc(C(=O)NCCOC)c2C(=O)O)c1	2	3	3	4	12	1
COc1cc(C2=NOC(C(=O)NCc3ccc(F)cc3)C2)cc(OC)c1OC (centres undefined)	-23	5	1	4	-26	16
COc1cccc(CSc2nc3cc4c(cc3cc2C)OCCO4)c1	-1	2	3	-37	-11	9
O=C(c1ccc(CSc2nc3ccncc3[nH]2)cc1)N1CCN(c2cccc(Cl)c2)CC1	36*	-1	2	-2	50*	1
CCCCN1C(=O)C(NC(C)=O)c2cc(Br)ccc21 (centres undefined)	-4	20*	-3	-16	14	27*
CC(=O)Oc1ccccc1C1C[C@]2(C)CC(=O)NC2N1C(C)=O (some centres undefined)	11	.	-1	6	-4	1
Fc1ccccc1NC(=S)N(CCN1CCCCC1)Cc1ccco1	-9	.	1	-26	11	5
NNC(=O)CNC(c1ccccc1)c1cc(Br)ccc1NC(=O)c1cccc(Cl)c1 (centres undefined)	-3	-1	1	-20	0	-2
CCOC(=O)C(C)Oc1ncnc2cccc(F)c12 (centres undefined)	5	.	0	-3	13	2
COc1cccc(CNc2cc(CSc3ccc(Cl)cc3)nc(C)n2)c1	-12	21*	-6	6	-58	21*
N#Cc1c(-c2ccccc2)c(-c2ccccc2)nn(CC(=O)NNC(=O)Nc2ccc(Cl)cc2)c1=O	39*	.	-1	10	51*	.
CCCn1c(=N)n(CC(=O)O)c2ccccc21	8	1	1	-26	1	2
CCCNC(=O)CSc1nc2ccccc2c(=O)n1CCC	-16	.	0	-4	-24	16
CCC(C)(C)n1nnnc1C(c1ccc(C)cc1)N1CCC(C)CC1 (centres undefined)	-9	20*	-1	0	-17	39*
CC(C)(C)c1ccc(-c2nc(O)c(CC(=O)O)s2)cc1	5	.	1	2	3	.
COC(=O)[C@@]1(Cc2ccc(F)cc2)[C@H]2c3cc(C(=O)N(C)C)n(Cc4ccccc4)c3C[C@H]2CN1C(=O)c1ccccc1	3	21*	0	14	-11	32*
COc1cccc(C(=O)NC(c2ccccc2)C2CCCC2)c1 (centres undefined)	-9	.	1	9	7	22*
CCCCc1ccc(NC(=O)CSC2=C(C#N)C(c3ccco3)C3=C(CCCC3=O)N2)cc1 (centres undefined)	98*	-2	0	-9	99*	-14
SMILES	NPY2 pot ag	NPY Y2 blocker	S1P4 agonist	S1P4 antagonist	NPY-Y1 PAM-ag	NPY-Y1 antag
CCN(CC)C(=O)Cn1cc(C(=O)C(=O)NCCCn2ccnc2)c2ccccc21	-4	.	0	-15	8	3
CCC(CC)c1nn2c(N)c(/C=C3\C(C)=Nc4ccccc43)c(=O)nc2s1	51*	.	0	6	88*	.
C=CCn1c(SC(C)C(=O)NCc2ccc3c(c2)OCO3)nnc1C1CCCCC1 (centres undefined)	-15	20*	1	-9	-10	28*
C#CCn1cc(/C=N/Nc2nc3ccccc3[nH]2)c2ccccc21	49*	-1	1	24	45*	-8
CCOc1ccccc1OCC(O)CNC (centres undefined)	94*	0	-2	-18	106*	-16
COc1ccc(Cl)cc1NC(=O)c1ccco1	-19	3	0	-37	-6	1
O=C(COc1c(Cl)cc(Cl)cc1Cl)c1ccc(Cl)cc1	4	0	0	7	-6	-4
CC(=O)Nc1ccc(NC(=O)c2c(C)nn(-c3ccccc3)c2Cl)cc1C	3	.	1	-2	11	5
O=C(NNCC(O)COc1ccccc1)c1ccccc1 (centres undefined)	2	0	1	-14	-12	-6
CN(C)S(=O)(=O)c1cc(NC(=O)COC(=O)C2CSC3(C)CCC(=O)N23)ccc1Cl (centres undefined)	-6	3	1	-10	-5	-1
Cc1cc(Br)ccc1NC(=O)CN1C(=O)C2C3CC(c4ccccc4)C(C3)C2C1=O (centres undefined)	53*	-6	-1	4	67*	-22
CCOc1ccc(C2C=C(c3ccc(F)cc3)Nc3ncnn32)cc1 (centres undefined)	-7	8	0	-7	-27	5
Cc1ccc(-c2nnc(SCc3ccc(C#N)cc3)n2Cc2ccco2)cc1	-12	20*	-2	-3	0	21*
Cc1cc(-c2[nH]nc3c2C(c2ccsc2)C(C#N)=C(N)O3)c(C)s1 (centres undefined)	-7	149*	1	-1	-61	154*
CCOC(=O)/C(=C\c1cccnc1)C(=O)c1cc(C(C)=O)c(Nc2ccccc2)s1	-13	8	-6	63*	-16	8
CCc1nnc(NC(=O)c2ccc(S(=O)(=O)N3CCCCC3C)cc2)s1 (centres undefined)	-5	0	0	-24	13	-5
COC(=O)c1nnn(-c2nonc2N)c1COc1ccc(C=O)cc1OC	-12	.	0	2	5	-3
CC(C)n1cc(/C(N)=N/O)c(=O)n(Cc2ccccc2)c1=O	-8	.	9	3	7	.
Cc1cc(-c2ccco2)n(-c2ccccc2)n1	101*	3	2	-21	105*	-15
CCC(C)(C)n1nnnc1C(c1ccc(OC)c(OC)c1)N1CCN(c2cccc(OC)c2)CC1 (centres undefined)	-12	22*	-1	4	-34	24*
